Bioassay records: PubChem BioAssay, several laboratories
Compounds with a hit are over-represented: about 1.6% of the library has one in this group of screens.
Arr AP2 block: inhibitors of beta-arrestin/AP2 binding, primary screen, biochemical, GPCR trafficking, flow cytometry. FITC-arrestin peptide / GST-AP2 beads; AP2 beta2 appendage carries R879A mutation. AID 504490, 2011. 340,000 tested, 0.31% active. inhibition, % at 10 µM. beta-arrestin 1 C-terminal peptide binding to AP2 beta2-adaptin appendage (human);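 active means inhibition above a set limit, near 3 SD of compounds lacking own fluorescence, cut at about 54% in these data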
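System: GST-AP2 R879A bound to glutathione beads, E. coli-expressed. Also added: 50 nM FITC-arrestin peptide. Schedule: compound with beads 12 min RT, then probe 1 h RT. Signal: bead flow cytometry, FITC channel. Read-out basis: percent response.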
LANA-H2A inh: blockers of LANA interaction with H2A/H2B – biochemical, FP readout, HTS, primary screen; Protein LANA1 (Human herpesvirus 8 type P (isolate GK18)), Q9QR71; cell-free LANA-H2A/H2B peptide, fluorescence polarization; inhibition, % (concentration not given with the values); 320,000 tested, 0.6% active; AID 2629, 2010; in the data active means inhibition mostly above about 10%, no sharp cut-off; inactive means mostly below about 6.7%
JMJD2C inh: inhibitors of GASC-1 histone demethylase, primary screen, biochemical, fluorescence, DELFIA europium; Lysine-specific demethylase 4C (Homo sapiens), Q9H3R0; GST-JMJD2C(1-420) H3K9me3 demethylation; inhibition, % at 2.35 µM; 330,000 tested, 0.069% active; AID 2099, 2009;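 active means more than half of a compound's replicate wells show inhibition beyond 50%, single wells judged on their own value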;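 further: signal counts dimethyl H3K9 product captured on neutravidin plate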
T cell HTS: modulators of CD8 T cell-vesicle binding, primary screen, mouse 2C CD8+ T cells, flow cytometry. AID 2052, 2009. 2C CD8+ T cell-vesicle binding; active compounds read low. 330,000 tested, 0.068% active. response (vesicle binding), % at 7 µM;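 active means response, share of CD8 T cells binding vesicles, and their 90th percentile fluorescence all below set limits, cut at about 80% in these data, passing the limit was not always enough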;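 further: values below 100% mean blocked vesicle binding to the CD8+ T cells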
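Material: 2C TCR transgenic mouse naive CD8+ T cells, MACS-purified. Also added: QL9-charged Drosophila Ld/ICAM-1/B7-1 vesicles. Timing: binding 1.5 h at 37 °C. Measured by: high-throughput flow cytometry with anti-B7-1 and anti-CD8 staining. Read-out: percent CD8+ FL2 mean versus row control. Controls: Unloaded micro-vesicles (low), QL9 vesicles with 0.7% DMSO (high).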
HDAC3 inhib: HDAC3 deacetylase inhibitors, primary screen, biochemical, fluorescence, cell-free homogeneous; recombinant HDAC3, fluorogenic peptide/trypsin coupled; inhibition, % at 8.3 µM; 320,000 tested, 0.15% active; in the data active means inhibition above about 26%, passing the limit was not always enough
Target sequence (O15379 whole entry, looked up): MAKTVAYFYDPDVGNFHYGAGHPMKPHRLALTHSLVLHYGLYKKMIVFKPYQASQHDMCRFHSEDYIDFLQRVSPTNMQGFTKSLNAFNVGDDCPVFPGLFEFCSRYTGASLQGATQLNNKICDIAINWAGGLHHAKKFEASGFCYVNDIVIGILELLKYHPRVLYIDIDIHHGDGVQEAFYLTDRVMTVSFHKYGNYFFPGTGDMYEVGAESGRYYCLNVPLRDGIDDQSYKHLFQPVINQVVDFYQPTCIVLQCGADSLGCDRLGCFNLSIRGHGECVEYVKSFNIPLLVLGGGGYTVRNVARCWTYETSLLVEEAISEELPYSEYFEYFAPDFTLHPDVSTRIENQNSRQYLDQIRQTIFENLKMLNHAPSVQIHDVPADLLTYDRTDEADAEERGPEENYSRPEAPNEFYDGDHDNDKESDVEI
Pemphigus Ab inh: inhibitors of pemphigus antibody binding to DSG3, primary screen, biochemical, bead-based, flow cytometry, scFv-GFP. AID 588358, 2011. DSG3-coupled beads, scFv-anti-DSG3-GFP binding; active compounds read low. binding (percent of control), % at 10 µM. 310,000 tested, 0.48% active. Desmoglein-3 (Homo sapiens), P32926;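 active means binding more than 3 SD below its plate's average and above zero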;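 further: hits lower antibody fragment binding to DSG3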
Large screens that a line does not name were inactive.

CCOc1ccc(N2C(=O)C3ON(c4ccccc4)C(c4ccco4)C3C2=O)cc1 (stereo not drawn)	LANA-H2A inh 11
CCc1cccc(C)c1NC(=O)c1cc(C)oc1C	none (no result: Pemphigus Ab inh)
COc1ccc(/C=C/C(=O)O/N=C(\N)c2ccccn2)cc1OC	LANA-H2A inh 21
O=C(C1CCCN(S(=O)(=O)c2cccc3cccnc23)C1)N1CCN(c2ccc(F)cc2)CC1 (stereo not drawn)	LANA-H2A inh 25
Cc1cc(C)nc(NC(N)=NC(C)c2ccccc2)n1 (stereo not drawn)	JMJD2C inh 51.0 (no result: Arr AP2 block, Pemphigus Ab inh)
CCc1cccc(OCC(=O)Nc2cc(S(=O)(=O)N3CCOCC3)ccc2N2CCCC2)c1	none
Cc1ccc(C2=NN(CC(=O)NCCN(CC(C)C)CC(C)C)C(=O)CC2)cc1	LANA-H2A inh 15.1
CCOc1cc(S(=O)(=O)NC2CCCCCC2)ccc1F	LANA-H2A inh 22, Pemphigus Ab inh inconclusive
Cc1ccc(S(=O)(=O)NCC(=O)OCC(=O)Nc2ccc3c(c2)OCCO3)cc1	LANA-H2A inh 19
CCSc1nc2ccc(N3C(=O)C4C5C=CC(C5)C4C3=O)cc2s1 (stereo not drawn)	none
CC1CCN(C(=O)c2ccc(S(=O)(=O)N3CCOCC3)cc2)CC1	none
CSCCC(NC(=O)C12CC3CC(CC(C3)C1)C2)C(=O)OCC(=O)c1ccc(Cl)cc1 (stereo not drawn)	none (no result: Pemphigus Ab inh)
CSc1ccc(/C=C2\CCn3c2nc2cc(C(=O)O)ccc2c3=O)cc1	none
CC(C)CCNC(=O)c1nn(Cc2ccccc2)c(=O)c2ccccc12	none
CC12CCC3c4ccc(O)cc4CCC3C1CC(O)C2O (stereo not drawn)	Pemphigus Ab inh 46
CCCC(C)c1nnc(NC(=O)CCS(=O)(=O)Cc2ccccc2)s1 (stereo not drawn)	none
CC1OC(c2ccccc2)OC2COC(c3ccccc3)OC12 (stereo not drawn)	Pemphigus Ab inh -6.5 (no result: LANA-H2A inh, JMJD2C inh, T cell HTS, HDAC3 inhib)
CC12CCC(=O)N1C(C(=O)Nc1nnc(SCc3ccccc3)s1)CS2 (stereo not drawn)	none
NC(=O)c1c(NC(=O)c2cccnc2Cl)sc2c1CCCC2	T cell HTS 0.0
OCc1csc(=Nc2ccccc2)n1-c1ccccc1	JMJD2C inh 57
COCCN(C(=O)c1cccc(OC)c1)c1nnc(-c2ccncc2)s1	none
CC(C)Oc1ccc(Cl)cc1Nc1nc(NCCO)nc(N2CCCC2)n1	HDAC3 inhib 28
Cc1c(C(=O)Nc2nc3ccccc3[nH]2)cccc1[N+](=O)[O-]	none
CCCC[C@@H]1CNCCN1CCCc1cc(OC)c(OC)c(OC)c1	none
CC1CN(CC(=O)Nc2ccc([N+](=O)[O-])cc2Br)CC(C)O1 (stereo not drawn)	LANA-H2A inh active
N#Cc1ccc(NC(=S)NC(=O)C2CC2)cc1	none (no result: Arr AP2 block, LANA-H2A inh, JMJD2C inh, T cell HTS, HDAC3 inhib)
Nn1c(SCC(=O)NC2CCCCCC2)nnc1-c1ccco1	none (no result: Arr AP2 block, LANA-H2A inh, JMJD2C inh, T cell HTS, HDAC3 inhib)
COc1ccc(CCNC(=S)NCCc2ccc(OC)c(OC)c2)cc1OC	T cell HTS 66
CC(C)[N+]1=C2C=CC=CC=C2SC12C([N+](=O)[O-])=CC(=[N+]([O-])[O-])C=C2[N+](=O)[O-] (stereo not drawn)	Pemphigus Ab inh 66.4
O=[N+]([O-])c1ccc(S(=O)(=O)CC2CSc3nc4ccccc4n32)cc1 (stereo not drawn)	Pemphigus Ab inh -10
CS(=O)(=O)N(CC(=O)N1CCOCC1)c1cccc(F)c1	Pemphigus Ab inh 77
Cc1ccccc1NC(=S)c1ccc2ccccc2n1	Pemphigus Ab inh 79
COc1ccc(/C=N/OC/C(O)=C(\C#N)c2nc3ccccc3[nH]2)cc1	none
Cc1cc(C(=O)CS(=O)(=O)c2ccc(F)cc2)cc(C)c1O	Arr AP2 block 67
Cn1c(Cn2c(=O)sc3ccccc32)nnc1SCC(=O)NC1CCCCC1	T cell HTS 68
CCOC(=O)C1CCCN(C2=NC(=O)/C(=C/c3ccc(N(C)C)cc3)S2)C1 (stereo not drawn)	none
Cc1ccc(CCN2CC(C(=O)NC3CCCCC3)CC2=O)cc1 (stereo not drawn)	LANA-H2A inh 22
CCCCCCC#Cc1ccc2c(c1)COc1c3ccccc3nn1-2	T cell HTS 0.0
Cc1nc2sccn2c(=O)c1CCN1CCC(=C(c2ccc(F)cc2)c2ccc(F)cc2)CC1	LANA-H2A inh 8.3
CC(C)N(Cc1ccccc1)C(=O)COC(=O)c1ccc(S(=O)(=O)N2CCOCC2)cc1	none
Cc1ccc(S(=O)(=O)N(C)C)cc1NC(=O)CN1C(=O)NC2(CCCCCCC2)C1=O	none
Cc1ccc(S(=O)(=O)NCC(=O)OCC(=O)c2cccs2)cc1	Pemphigus Ab inh 43
C/C(=N\NC(=O)c1cccc(S(=O)(=O)N2CCCC2)c1)c1ccc(C)cc1	none
COc1ccc(N2CCN(C(=O)C(Cc3ccccc3)NC(=O)c3ccccc3)CC2)cc1 (stereo not drawn)	none (no result: LANA-H2A inh, JMJD2C inh, T cell HTS, HDAC3 inhib)
O=C(NC1CCS(=O)(=O)C1)c1cccc(Br)c1 (stereo not drawn)	none
O=[N+]([O-])c1ccc(NCCNc2ccc([N+](=O)[O-])cc2)cc1	Pemphigus Ab inh -6.8 (no result: LANA-H2A inh, JMJD2C inh, T cell HTS, HDAC3 inhib)
COc1cccc(N=Cc2nc(-c3ccccc3)oc2OC(C)=O)c1	HDAC3 inhib 59
O=C(COc1ccccc1)NCC(=O)N/N=C/c1cccs1	LANA-H2A inh 55
COc1ccc2cc(Br)ccc2c1CC(=O)NCCCN1CCOCC1	JMJD2C inh 57
CCOc1ccc(OCCCC(=O)N(CC)CC(=O)Nc2c(F)cccc2F)cc1	LANA-H2A inh 35.5
O=C(NNC(=O)c1ccc(Cl)cc1Cl)Nc1ccccc1	none
O=C(CCc1ccccc1)Nc1ccccc1C(F)(F)F	LANA-H2A inh 32
O=C(NCCc1nc2ccccc2[nH]1)/C(=C/c1ccco1)NC(=O)c1ccccc1Br	LANA-H2A inh 13.9
Cc1ccc(S(=O)(=O)N2C[C@H]3C(=O)C[C@@H](c4cccc(Cl)c4)N(S(=O)(=O)c4ccc(C)cc4)[C@H]3C[C@H]2c2cccc(Cl)c2)cc1	none (no result: Arr AP2 block, LANA-H2A inh, JMJD2C inh, T cell HTS, HDAC3 inhib)
CSc1nc2nccc(-c3ccc(-c4ccccc4)cc3)n2n1	none
Cn1c(Cn2c(=O)sc3ccccc32)nnc1SCC(=O)NC1CCCC1	LANA-H2A inh 17
Cc1cc(NC(=O)CCC(=O)N(C2CC2)C(C(=O)NC(C)(C)C)c2ccccc2Cl)no1 (stereo not drawn)	none
CCCC1CC(C)(/C(C)=N\NC(N)=S)OC1=O (stereo not drawn)	Arr AP2 block 56
CCCOc1ccccc1C(=O)Nc1ccc(S(=O)(=O)N2CCN(C)CC2)cc1	none
